According to ChEMBL document CHEMBL4049446 (J Med Chem, 2017):

What was measured:
[1] = tested on: Human immunodeficiency virus 1; assay: Antiviral activity against HIV1 Lai infected in human MT2 cells; type: functional, cell-based; conditions: Human immunodeficiency virus 1, M:B_Lai
[2] = tested on: Human immunodeficiency virus 1; assay: Antiviral activity against darunavir-resistant HIV1 derived from 51 passages harboring protease L10I/I15V/K20R/L24I/V32I/L33F/M36I/M46L/I54M/L63P/K70Q/V82I/I84V/L89M mutant infected in human MT4 cells assessed as reduction in p24 Gag protein production after 7 days by chemiluminescent enzyme immunoassay; type: functional, cell-based; conditions: Human immunodeficiency virus 1, MT4, 168 h
[3] = tested on: Human immunodeficiency virus 1; assay: Ratio of IC50 for darunavir-resistant HIV1 derived from 30 passages harboring protease L10I/I15V/K20R/L24I/V32I/M36I/M46L/L63P/K70R/V82A/I84V/L89M mutant infected in human MT4 cells to IC50 for wild type HIV1 NL4.3 infected in human MT4 cells; type: functional
Outline: (§1)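 Fold change is the IC50 against each resistant variant divided by the IC50 against wild-type HIV-1 NL4-3, measured in the same triplicate antiviral assays (three independent experiments).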

[4] = tested on: Human immunodeficiency virus 1; assay: Ratio of IC50 for darunavir-resistant HIV1 derived from 51 passages harboring protease L10I/I15V/K20R/L24I/V32I/L33F/M36I/M46L/I54M/L63P/K70Q/V82I/I84V/L89M mutant infected in human MT4 cells to IC50 for wild type HIV1 NL4.3 infected in human MT4 cells; type: functional; outline: as §1
[5] = tested on: Human immunodeficiency virus 1; assay: Antiviral activity against wild type HIV1 NL4-3 infected in human MT4 cells assessed as reduction in p24 Gag protein production after 7 days by chemiluminescent enzyme immunoassay; type: functional, cell-based; conditions: Human immunodeficiency virus 1, NL4-3, MT4, 168 h
[6] = tested on: Human immunodeficiency virus 1; assay: Antiviral activity against darunavir-resistant HIV1 derived from 30 passages harboring protease L10I/I15V/K20R/L24I/V32I/M36I/M46L/L63P/K70R/V82A/I84V/L89M mutant infected in human MT4 cells assessed as reduction in p24 Gag protein production after 7 days by chemiluminescent enzyme immunoassay; type: functional, cell-based; conditions: Human immunodeficiency virus 1, MT4, 168 h
Outline: (§2)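 MT-4 cells (1×10^4) exposed to 50 TCID50 of wild-type HIV-1 NL4-3 or DRV-selected variants (20, 30 or 51 passages) and cultured with various inhibitor concentrations. IC50 read by p24 assay. Run in triplicate; mean ± 1 standard deviation from three independent experiments.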

[7] = tested on: Human immunodeficiency virus 1; assay: Antiviral activity against darunavir-resistant HIV1 derived from 20 passages harboring protease L10I/I15V/K20R/L24I/V32I/M36I/M46L/L63P/V82A/L89M mutant infected in human MT4 cells assessed as reduction in p24 Gag protein production after 7 days by chemiluminescent enzyme immunoassay; type: functional, cell-based; conditions: Human immunodeficiency virus 1, MT4, 168 h; outline: as §2
[8] = tested on: Human immunodeficiency virus 1; assay: Ratio of IC50 for darunavir-resistant HIV1 derived from 20 passages harboring protease L10I/I15V/K20R/L24I/V32I/M36I/M46L/L63P/V82A/L89M mutant infected in human MT4 cells to IC50 for wild type HIV1 NL4.3 infected in human MT4 cells; type: functional; outline: as §1
[9] = Inhibition of HIV1 protease expressed in Escherichia coli using 2-aminobenzoyl-Thr-Ile-Nle-Phe(p-N02)-Gln-Arg-NH as substrate preincubated for 5 to 10 mins followed by substrate addition measured after 1 hr by fluorescence assay; parameters: species or system Human immunodeficiency virus 1
[10] = tested on: Human immunodeficiency virus 1; assay: Ratio of IC50 for indinavir-resistant HIV1 NL4-3 harboring protease L10F/L24I/M46I/I54V/L63P/A71V/G73S/V82T mutant infected in human MT4 cells to IC50 for wild type HIV1 NL4.3 infected in human MT4 cells; type: functional; outline: as §1
[11] = tested on: Human immunodeficiency virus 1; assay: Ratio of IC50 for saquinavir-resistant HIV1 NL4-3 harboring protease L10I/N37D/G48V/I54V/L63P/G73C/I84V/L90M mutant infected in human MT4 cells to IC50 for wild type HIV1 NL4.3 infected in human MT4 cells; type: functional; outline: as §1
[12] = tested on: Human immunodeficiency virus 1; assay: Antiviral activity against tipranavir-resistant HIV1 NL4-3 harboring protease L10I/L33I/M36I/M46I/I54V/K55R/I62V/L63P/A71V/G73S/V82T/L90M/I93L mutant infected in human MT4 cells assessed as reduction in p24 Gag protein production after 7 days by chemiluminescent enzyme immunoassay; type: functional, cell-based; conditions: Human immunodeficiency virus 1, NL4-3, MT4, 168 h
Outline: (§3)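 Variants are HIV-1 NL4-3 selected in vitro under protease inhibitors: APV, ATV, IDV, LPV, NFV and SQV at 5 µM, TPV at 15 µM. Assays run in triplicate; IC50 given as mean ± 1 standard deviation from three independent experiments.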

[13] = tested on: Human immunodeficiency virus 1; assay: Ratio of IC50 for nelfinavir-resistant HIV1 NL4-3 harboring protease L10F/K20T/D30N/K45I/A71V/V77I mutant infected in human MT4 cells to IC50 for wild type HIV1 NL4.3 infected in human MT4 cells; type: functional; outline: as §1
[14] = tested on: Human immunodeficiency virus 1; assay: Antiviral activity against saquinavir-resistant HIV1 NL4-3 harboring protease L10I/N37D/G48V/I54V/L63P/G73C/I84V/L90M mutant infected in human MT4 cells assessed as reduction in p24 Gag protein production after 7 days by chemiluminescent enzyme immunoassay; type: functional, cell-based; conditions: Human immunodeficiency virus 1, NL4-3, MT4, 168 h; outline: as §3
[15] = tested on: Human immunodeficiency virus 1; assay: Ratio of IC50 for tipranavir-resistant HIV1 NL4-3 harboring protease L10I/L33I/M36I/M46I/I54V/K55R/I62V/L63P/A71V/G73S/V82T/L90M/I93L mutant infected in human MT4 cells to IC50 for wild type HIV1 NL4.3 infected in human MT4 cells; type: functional; outline: as §1
[16] = tested on: Human immunodeficiency virus 1; assay: Ratio of IC50 for amprenavir-resistant HIV1 NL4-3 harboring protease L10F/V32I/L33F/M46L/I54M/A71V mutant infected in human MT4 cells to IC50 for wild type HIV1 NL4.3 infected in human MT4 cells; type: functional; outline: as §1
[17] = tested on: Human immunodeficiency virus 1; assay: Ratio of IC50 for atazanavir-resistant HIV1 NL4-3 harboring protease L23I/E34Q/K43I/M46I/I50L/G51A/L63P/A71V/V82A/T91A mutant infected in human MT4 cells to IC50 for wild type HIV1 NL4.3 infected in human MT4 cells; type: functional; outline: as §1
[18] = tested on: Human immunodeficiency virus 1; assay: Antiviral activity against nelfinavir-resistant HIV1 NL4-3 harboring protease L10F/K20T/D30N/K45I/A71V/V77I mutant infected in human MT4 cells assessed as reduction in p24 Gag protein production after 7 days by chemiluminescent enzyme immunoassay; type: functional, cell-based; conditions: Human immunodeficiency virus 1, NL4-3, MT4, 168 h; outline: as §3
[19] = tested on: Human immunodeficiency virus 1; assay: Antiviral activity against atazanavir-resistant HIV1 NL4-3 harboring protease L23I/E34Q/K43I/M46I/I50L/G51A/L63P/A71V/V82A/T91A mutant infected in human MT4 cells assessed as reduction in p24 Gag protein production after 7 days by chemiluminescent enzyme immunoassay; type: functional, cell-based; conditions: Human immunodeficiency virus 1, NL4-3, MT4, 168 h; outline: as §3
[20] = tested on: Human immunodeficiency virus 1; assay: Ratio of IC50 for lopinavir-resistant HIV1 NL4-3 harboring protease L10F/V32I/M46I/I47A/A71V/I84V mutant infected in human MT4 cells to IC50 for wild type HIV1 NL4.3 infected in human MT4 cells; type: functional; outline: as §1
[21] = tested on: Human immunodeficiency virus 1; assay: Antiviral activity against lopinavir-resistant HIV1 NL4-3 harboring protease L10F/V32I/M46I/I47A/A71V/I84V mutant infected in human MT4 cells assessed as reduction in p24 Gag protein production after 7 days by chemiluminescent enzyme immunoassay; type: functional, cell-based; conditions: Human immunodeficiency virus 1, NL4-3, MT4, 168 h; outline: as §3
[22] = tested on: Human immunodeficiency virus 1; assay: Antiviral activity against amprenavir-resistant HIV1 NL4-3 harboring protease L10F/V32I/L33F/M46L/I54M/A71V mutant infected in human MT4 cells assessed as reduction in p24 Gag protein production after 7 days by chemiluminescent enzyme immunoassay; type: functional, cell-based; conditions: Human immunodeficiency virus 1, NL4-3, MT4, 168 h; outline: as §3
[23] = tested on: Human immunodeficiency virus 1; assay: Antiviral activity against indinavir-resistant HIV1 NL4-3 harboring protease L10F/L24I/M46I/I54V/L63P/A71V/G73S/V82T mutant infected in human MT4 cells assessed as reduction in p24 Gag protein production after 7 days by chemiluminescent enzyme immunoassay; type: functional, cell-based; conditions: Human immunodeficiency virus 1, NL4-3, MT4, 168 h; outline: as §3

SMILES | IC50 [1] [nM] | IC50 [2] [nM] | Ratio IC50 [3] | Ratio IC50 [4] | IC50 [5] [nM] | IC50 [6] [nM] | IC50 [7] [nM] | Ratio IC50 [8] | Ki [9] [nM] | Ratio IC50 [10] | Ratio IC50 [11] | IC50 [12] [nM] | Ratio IC50 [13] | IC50 [14] [nM] | Ratio IC50 [15] | Ratio IC50 [16] | Ratio IC50 [17] | IC50 [18] [nM] | IC50 [19] [nM] | Ratio IC50 [20] | also measured
CC(C)(C)NC(=O)[C@@H]1C[C@@H]2CCCC[C@@H]2CN1C[C@@H](O)[C@H](Cc1ccccc1)NC(=O)[C@H](CC(N)=O)NC(=O)c1ccc2ccccc2n1 | 21 |  |  |  |  |  |  |  |  |  |  |  |  |  |  |  |  |  |  |  | 
CC(C)CN(C[C@@H](O)[C@H](Cc1ccccc1)NC(=O)O[C@H]1CO[C@H]2OCC[C@H]21)S(=O)(=O)c1ccc2nc(NC3CC3)sc2c1 | 1.9 | 480 | 15 | 240 | 2 | 30 | 7.7 | 4 | 0.01 |  |  |  |  |  |  |  |  |  |  |  | 
COc1ccc(S(=O)(=O)N(CC(C)C)C[C@@H](O)[C@H](Cc2ccccc2)NC(=O)O[C@H]2C3CO[C@H]4OCC2C4C3)cc1 (some centres not stated) | 2.7 |  |  |  |  |  |  |  | 0.014 |  |  |  |  |  |  |  |  |  |  |  | 
CC(C)CN(C[C@@H](O)[C@H](Cc1ccccc1)NC(=O)O[C@H]1C2CO[C@H]3OCC1C3C2)S(=O)(=O)c1ccc(N)cc1 (some centres not stated) | 2.8 | > 1000 | 103 | >303 | 3.3 | 340 | 30 | 9 | 0.013 |  |  |  |  |  |  |  |  |  |  |  | 
COc1ccc(S(=O)(=O)N(CC(C)C)C[C@@H](O)[C@H](Cc2ccccc2)NC(=O)O[C@@H]2C3CO[C@H]4OCC2C4C3)cc1 (some centres not stated) | > 1000 |  |  |  |  |  |  |  | 10.8 |  |  |  |  |  |  |  |  |  |  |  | 
CC(C)CN(C[C@@H](O)[C@H](Cc1ccccc1)NC(=O)O[C@H]1C2CO[C@H]3OCC1C3C2)S(=O)(=O)c1ccc2nc(NC3CC3)sc2c1 (some centres not stated) | 0.26 | 35 | 5 | 90 | 0.39 | 1.8 | 0.17 | 0.4 | 0.04 | 0.03 | 0.08 | 0.057 | 0.07 | 0.03 | 0.15 | 0.7 | 0.5 | 0.028 | 0.19 | 0.007 | IC50 [21]: 0.0026 nM; IC50 [22]: 0.27 nM; IC50 [23]: 0.012 nM
COC(=O)N[C@H](C(=O)N[C@@H](Cc1ccccc1)[C@@H](O)CN(Cc1ccc(-c2ccccn2)cc1)NC(=O)[C@@H](NC(=O)OC)C(C)(C)C)C(C)(C)C [ATAZANAVIR] |  |  |  |  | 4.2 |  |  |  |  | 15 | 121 | > 1000 | 4 | 510 | >238 | 0.9 | >238 | 17 | > 1000 | 11 | IC50 [21]: 45 nM; IC50 [22]: 3.8 nM; IC50 [23]: 62 nM
Cc1cccc(C)c1OCC(=O)N[C@@H](Cc1ccccc1)[C@@H](O)C[C@H](Cc1ccccc1)NC(=O)[C@H](C(C)C)N1CCCNC1=O [LOPINAVIR] |  | > 1000 | >50 | >50 | 20 | > 1000 | > 1000 | >50 |  | 9 | >50 | > 1000 | 2 | > 1000 | >50 | 16 | 17 | 42 | 330 | >50 | IC50 [21]: > 1000 nM; IC50 [22]: 310 nM; IC50 [23]: 170 nM
